Measurements reported in publication PMC8851455 (ACS Omega, 2022).
Read-outs that look alike come from different tables or passages of the source.

What was measured:
S. typhimurium TA98 = test: Ames test, strain TA98; type: cell-based, Salmonella typhimurium
S. typhimurium TA100 = test: Ames test, strain TA100; type: cell-based, Salmonella typhimurium
S. typhimurium TA102 = settings: TA102 +S9, 5 μg/plate
MCF-7 cells = test: MCF-7 cell proliferation assay; type: cell-based, human; settings: for EC50: Homo sapiens, MCF7
Summary of the method: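 MCF-7 cells exposed to test compound or E2 at six concentrations from 10–12 to 10–7 M in EA-free medium. Proliferation read as MTT product absorbance at 570 nm. Three independent trials, each in triplicate. % RME2 = 100 × (OD test − OD VC)/(max OD E2 − OD VC). EC50 from curve fitting. EEF = EC50 of E2/EC50 of sample. One-way ANOVA with Dunnett's test versus E2 at each concentration.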

chicken embryo = test: Chicken embryonic assay; type: in vivo; settings: egg injection, day 18
chicken fetal liver = test: TBARs level; type: in vivo; settings: lower dose (0.05 mM: 45–50 μg/kg)
[1] = higher dose (0.5 mM: 450–500 μg/kg; E2 0.1 mM: 91 μg/kg)
[2] = lower dose (0.05 mM: 45–50 μg/kg; E2 0.01 mM: 9.1 μg/kg)

SMILES | EC50 (MCF-7 cells) [nM] | malformation rate (chicken embryo; [1]) [%] | number of dead chicken embryo (chicken embryo; [1]) | number of malformation chicken embryo (chicken embryo; [1]) | weights: embryo (chicken embryo; [1]) [g] | weights: heart (chicken embryo; [1]) [g] | weights: liver (chicken embryo; [1]) [g] | malformation rate (chicken embryo; [2]) [%] | mortality rate (chicken embryo; [2]) [%] | number of dead chicken embryo (chicken embryo; [2]) | number of malformation chicken embryo (chicken embryo; [2]) | weights: embryo (chicken embryo; [2]) [g] | weights: heart (chicken embryo; [2]) [g] | weights: liver (chicken embryo; [2]) [g] | also measured
Nc1ccc2cc3ccccc3cc2c1 [2-AA, reference compound] | – | – | – | – | – | – | – | – | – | – | – | – | – | – | number of revertants/plate (M ± SD), positive control (S. typhimurium TA98; TA98 +S9, 5 μg/plate, control set of luteolin and apigenin): 846 ± 47 ^e^** revertants/plate; number of revertants/plate (M ± SD), positive control (S. typhimurium TA98; TA98 +S9, 5 μg/plate, control set of quercetin and genistein): 806 ± 25 ^e^** revertants/plate; number of revertants/plate (M ± SD), positive control (S. typhimurium TA100; TA100 +S9, 5 μg/plate, control set of luteolin and apigenin): 941 ± 56 ^e^** revertants/plate; number of revertants/plate (M ± SD), positive control (S. typhimurium TA100; TA100 +S9, 5 μg/plate, control set of quercetin and genistein): 845 ± 45 ^e^** revertants/plate; number of revertants/plate (M ± SD), positive control (S. typhimurium TA102; control set of luteolin and apigenin): 997 ± 35 ^e^** revertants/plate; number of revertants/plate (M ± SD), positive control (S. typhimurium TA102; control set of quercetin and genistein): 757 ± 35 ^e^** revertants/plate
O=[N+]([O-])c1ccc2c(c1)Cc1ccccc1-2 [2-NF, reference compound] | – | – | – | – | – | – | – | – | – | – | – | – | – | – | number of revertants/plate (M ± SD), positive control (S. typhimurium TA98; TA98 -S9, 1 μg/plate, control set of luteolin and apigenin): 723 ± 64 ^c^** revertants/plate; number of revertants/plate (M ± SD), positive control (S. typhimurium TA98; TA98 -S9, 1 μg/plate, control set of quercetin and genistein): 634 ± 16 ^c^** revertants/plate
C[C@]12CC[C@@H]3c4ccc(O)cc4CC[C@H]3[C@@H]1CC[C@@H]2O [E2, 17β-estradiol, reference compound] | 0.01 | 0.0 | 6 | 0 | 22.89 ± 0.87 | 0.18 ± 0.01 | 0.47 ± 0.07 | 0.0 | 31.8 | 7 | 0 | 20.24 ± 3.53 | 0.18 ± 0.03 | 0.54 ± 0.01 | LSI (liver somatic index) (chicken embryo; [1]): 2.06 ± 0.38%; REEW (ratio of embryo to egg weight) (chicken embryo; [1]): 0.38 ± 0.021; mortality rate (chicken embryo; [1]): 33.3%; LSI (liver somatic index) (chicken embryo; [2]): 2.18 ± 0.01%; REEW (ratio of embryo to egg weight) (chicken embryo; [2]): 0.39 ± 0.001
[N-]=[N+]=[N-].[Na+] [NaN3, reference compound] | – | – | – | – | – | – | – | – | – | – | – | – | – | – | number of revertants/plate (M ± SD), positive control (S. typhimurium TA100; TA100 -S9, 1 μg/plate, control set of luteolin and apigenin): 860 ± 52 ^d^** revertants/plate; number of revertants/plate (M ± SD), positive control (S. typhimurium TA100; TA100 -S9, 1 μg/plate, control set of quercetin and genistein): 743 ± 28 ^d^** revertants/plate
O=c1cc(-c2ccc(O)c(O)c2)oc2cc(O)cc(O)c12 [luteolin] | 8.4 | 11.11 | 7 | 1 | 20.70 ± 0.00 | 0.18 ± 0.05 | 0.49 ± 0.05 | 21.43 | 12.5 | 2 | 3 | 19.75 ± 0.75 | 0.19 ± 0.05 | 0.44 ± 0.05 | EEF (estradiol equivalent factor) (MCF-7 cells; EC50 of E2 divided by that of the test compound): 0.0012; max % RME2 (MCF-7 cells; highest % RME2 (relative maximum % E2) in test range 10^–12–10^–7 M): 26%; TBARs value (chicken fetal liver): 142.56 nmol/g
